The subject of series [1] is Bacillus subtilis. In words: In vitro minimum inhibitory concentration for Bacillus subtilis ATCC 6633. It counts as functional. The gist of the method: (§1)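 Serial 2-fold agar dilution in Mueller Hinton medium, run alongside a reference quinolone. Inoculum adjusted to 10⁸ cfu/mL; compound range 0.007–16 μg/mL.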
Series [2] deals with Staphylococcus aureus. Nature of the series: In vitro minimum inhibitory concentration for Staphylococcus aureus ATCC 25178. The series is classed as functional. The method, boiled down: as §1
Series [3] is described as follows: HPLC capacity factor (k'). The series is classed as ADME. The gist of the method:
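Ion-pair reversed-phase HPLC on ODS-2 (10 μm) at 45 °C. Mobile phase: 10 mM sodium heptanesulfonate plus 50 mM KH2PO4 (pH 3.5)–methanol 45:55, 1 mL/min. Samples at 100 μg/mL in DMF, injected in duplicate, UV 280 nm. k' = (tR − t0)/t0.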

Series [4] relates to Staphylococcus epidermidis. Nature of the series: In vitro minimum inhibitory concentration for Staphylococcus epidermidis ATCC 155-1. It counts as functional. The method, boiled down:
as §1

Series [5] deals with Pseudomonas aeruginosa. Nature of the series: In vitro minimum inhibitory concentration for Pseudomonas aeruginosa ATCC 10145. It counts as functional. The gist of the method:
as §1

Series [6] has as its system Morganella morganii. Nature of the series: In vitro minimum inhibitory concentration for Morganella morganii ATCC 8019. It counts as functional. The method, boiled down: as §1
Series [7] has as its system Klebsiella pneumoniae. In words: In vitro minimum inhibitory concentration to inhibit Klebsiella pneumoniae ATCC 10031. The series is classed as functional. The method, boiled down: as §1
Series [8] has as its system Escherichia coli. In words: In vitro minimum inhibitory concentration for Escherichia coli ATCC 10799. The series is classed as functional. The gist of the method: as §1
For series [9], the system named is Enterobacter cloacae. In words: In vitro minimum inhibitory concentration for Enterobacter cloacae ATCC 23355. It counts as functional.
For series [10], the system named is Bacillus cereus. Nature of the series: In vitro minimum inhibitory concentration for Bacillus cereus ATCC 11778. The series is classed as functional. The method, boiled down:
as §1

Series [11] has as its system Proteus vulgaris. Nature of the series: In vitro minimum inhibitory concentration for Proteus vulgaris ATCC 8427. The series is classed as functional. The method, boiled down: as §1
In series [12] the test system is Enterococcus faecalis. In words: In vitro minimum inhibitory concentration for Streptococcus faecalis ATCC 10541. The series is classed as functional. The gist of the method: as §1

The record followed here is ChEMBL document CHEMBL1127424, “7-azetidinylquinolones as antibacterial agents. 2. Synthesis and biological activity of 7-(2,3-disubstituted-1-azetidinyl)-4-oxoquinoline- and -1,8-naphthyridine-3-carboxylic acids. Properties and structure-activity relationships of quinolones with an azetidine moiety” (J Med Chem, 1994).

Values after ≈ are worked out from the molar mass of the structure shown.

For the compound `C[C@H]1[C@H](N)CN1c1cc2c(cc1F)c(=O)c(C(=O)O)cn2CCF`, the MIC (as a rule, the lowest concentration found to suppress growth) in [1] amounted to 0.25 mg/L (≈ 0.741 µM); in series [2], 1 mg/L (≈ 2.96 µM); in series [4] it was 1 mg/L (≈ 2.96 µM); in series [5], 2 mg/L (≈ 5.93 µM); in series [6], 0.12 mg/L (≈ 0.356 µM); in series [7], 0.12 mg/L (≈ 0.356 µM). Further, the minimal inhibitory concentration (MIC) came out at 0.25 mg/L (≈ 0.741 µM) in [8]; 0.12 mg/L (≈ 0.356 µM) in series [9]; 1 mg/L (≈ 2.96 µM) in [10]; 1 mg/L (≈ 2.96 µM) in [11]; 2 mg/L (≈ 5.93 µM) in series [12]. In addition, in series [3], the “Log k'” value is given as -0.1459.
As to `C[C@H]1[C@H](N)CN1c1c(F)cc2c(=O)c(C(=O)O)cn(CCF)c2c1F`, the MIC in series [1] was 0.12 mg/L (≈ 0.338 µM); in [2], 0.5 mg/L (≈ 1.41 µM); in series [4] it was 0.5 mg/L (≈ 1.41 µM); in series [5] it was 1 mg/L (≈ 2.81 µM); in series [6], 0.06 mg/L (≈ 0.169 µM); in [7], 0.03 mg/L (≈ 0.0844 µM). Moreover, the minimal inhibitory concentration (MIC) worked out at 0.12 mg/L (≈ 0.338 µM) in series [8]; 0.12 mg/L (≈ 0.338 µM) in series [9]; 0.5 mg/L (≈ 1.41 µM) in series [10]; 0.5 mg/L (≈ 1.41 µM) in [11]; 2 mg/L (≈ 5.63 µM) in series [12]. In addition, the “Log k'” value in series [3] is -0.1024.
With `C[C@H]1[C@H](N)CN1c1c(F)cc2c(=O)c3c(=O)[nH]sc3n(C3CC3)c2c1F`, the minimal inhibitory concentration (MIC) turned out to be 0.06 mg/L (≈ 0.159 µM) in series [1]; 0.12 mg/L (≈ 0.317 µM) in [2]; 0.12 mg/L (≈ 0.317 µM) in series [4]; 1 mg/L (≈ 2.64 µM) in [5]; 0.06 mg/L (≈ 0.159 µM) in [6]; 0.03 mg/L (≈ 0.0793 µM) in series [7]. Moreover, the minimum inhibitory concentration (MIC) came to 0.12 mg/L (≈ 0.317 µM) in [8]; 0.03 mg/L (≈ 0.0793 µM) in series [9]; 0.06 mg/L (≈ 0.159 µM) in series [10]; 0.12 mg/L (≈ 0.317 µM) in series [11]; 0.25 mg/L (≈ 0.661 µM) in [12]. The “Log k'” value in [3] is 0.1134.
As for `CCn1cc(C(=O)O)c(=O)c2cc(F)c(N3C[C@@H](N)[C@@H]3C)nc21`, the MIC in series [1] came to 0.12 mg/L (≈ 0.375 µM); in [2], 0.5 mg/L (≈ 1.56 µM); in [4], 0.5 mg/L (≈ 1.56 µM); in series [5], 2 mg/L (≈ 6.24 µM); in [6], 0.25 mg/L (≈ 0.78 µM); in series [7] it was 0.12 mg/L (≈ 0.375 µM). Also, the MIC turned out to be 0.25 mg/L (≈ 0.78 µM) in [8]; 0.12 mg/L (≈ 0.375 µM) in series [9]; 0.5 mg/L (≈ 1.56 µM) in series [10]; 0.5 mg/L (≈ 1.56 µM) in series [11]; 2 mg/L (≈ 6.24 µM) in [12]. The “Log k'” value in series [3] was -0.1061.
As to `C[C@H]1[C@H](N)CN1c1cc2c(cc1F)c(=O)c(C(=O)O)cn2C(C)(C)C`, the MIC in [1] came to 0.06 mg/L (≈ 0.173 µM); in series [2], 0.25 mg/L (≈ 0.72 µM); in [4], 0.25 mg/L (≈ 0.72 µM); in series [5], 2 mg/L (≈ 5.76 µM); in series [6], 0.25 mg/L (≈ 0.72 µM); in series [7] it was 0.015 mg/L (≈ 0.0432 µM). The minimum inhibitory concentration (MIC) in [8] is 0.25 mg/L (≈ 0.72 µM); in series [9], 0.12 mg/L (≈ 0.345 µM); in [10] it was 0.25 mg/L (≈ 0.72 µM); in [11], 0.25 mg/L (≈ 0.72 µM); in [12], 0.5 mg/L (≈ 1.44 µM). For the same compound, in series [3], the “Log k'” value worked out at 0.1399.
As for `C[C@H]1[C@H](N)CN1c1nc2c(cc1F)c(=O)c(C(=O)O)cn2CCF`, the MIC in series [1] worked out at 0.12 mg/L (≈ 0.355 µM); in series [2], 1 mg/L (≈ 2.96 µM); in [4], 0.5 mg/L (≈ 1.48 µM); in [5], 2 mg/L (≈ 5.91 µM); in [6] it was 0.06 mg/L (≈ 0.177 µM); in series [7], 0.06 mg/L (≈ 0.177 µM). In addition, the minimum inhibitory concentration (MIC) in series [8] is 0.12 mg/L (≈ 0.355 µM); in series [9] it was 0.06 mg/L (≈ 0.177 µM); in series [10] it was 0.5 mg/L (≈ 1.48 µM); in [11] it was 0.5 mg/L (≈ 1.48 µM); in series [12], 4 mg/L (≈ 11.8 µM). Also, the “Log k'” value in series [3] is reported as -0.2166.
For `C[C@H]1[C@H](N)CN1c1c(F)cc2c(=O)c(C(=O)O)cn(CCF)c2c1Cl`, the MIC came out at 0.06 mg/L (≈ 0.161 µM) in [1]; 0.12 mg/L (≈ 0.323 µM) in series [2]; 0.12 mg/L (≈ 0.323 µM) in series [4]; 1 mg/L (≈ 2.69 µM) in series [5]; 0.03 mg/L (≈ 0.0807 µM) in series [6]; 0.03 mg/L (≈ 0.0807 µM) in series [7]. Further, the minimum inhibitory concentration (MIC) was found to be 0.03 mg/L (≈ 0.0807 µM) in [8]; 0.03 mg/L (≈ 0.0807 µM) in [9]; 0.25 mg/L (≈ 0.672 µM) in [10]; 0.25 mg/L (≈ 0.672 µM) in [11]; 0.5 mg/L (≈ 1.34 µM) in series [12]. Moreover, the “Log k'” value in series [3] amounted to 0.0166.
As for `CC[C@H]1[C@@H](O)CN1c1c(F)cc2c(=O)c(C(=O)O)cn(C3CC3)c2c1F`, the minimum inhibitory concentration (MIC) came out at 0.12 mg/L (≈ 0.329 µM) in [1]; 1 mg/L (≈ 2.74 µM) in series [2]; 0.5 mg/L (≈ 1.37 µM) in [4]; 8 mg/L (≈ 22 µM) in series [5]; 1 mg/L (≈ 2.74 µM) in series [6]; 0.5 mg/L (≈ 1.37 µM) in [7]. The minimal inhibitory concentration (MIC) in [8] came to 1 mg/L (≈ 2.74 µM); in series [9], 0.5 mg/L (≈ 1.37 µM); in series [10] it was 0.5 mg/L (≈ 1.37 µM); in series [11], 0.5 mg/L (≈ 1.37 µM); in [12], 8 mg/L (≈ 22 µM). In [3], the “Log k'” value came out at 0.679.
